Experimental data from ChEMBL document CHEMBL4312035, “Preliminary SAR and biological evaluation of potent HIV-1 protease inhibitors with pyrimidine bases as novel P2 ligands to enhance activity against DRV-resistant HIV-1 variants” (Eur J Med Chem, 2020).

Key:
Protease = Protease (Human immunodeficiency virus 1, UniProt Q9YQ12); assay: Inhibition of HIV1 protease expressed in Escherichia coli using Arg-Glu (EDANS)-Ser-Gln-Asn-Tyr-Pro-Ile-Val-Gln-Lys(DABCYL)-Arg as substrate preincubated for 20 to 30 mins followed by substrate addition and measured for 10 mins by FRET assay
Sequence of Protease (Q9YQ12 whole entry): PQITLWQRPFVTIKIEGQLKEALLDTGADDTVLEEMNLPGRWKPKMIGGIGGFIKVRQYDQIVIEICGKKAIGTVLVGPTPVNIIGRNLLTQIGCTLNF
Method in brief: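 Recombinant HIV-1 protease, purified from E. coli. Buffer: 0.1 M sodium acetate, 1 M NaCl, 1 mM EDTA, 1 mM DTT, 2% DMSO, 1 mg/mL BSA, pH 4.7. Inhibitor dissolved in DMSO. Excitation 340 nm, emission 490 nm, recorded about 10 min. Run in triplicate; IC50 as mean ± 1 SD from three independent experiments.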

[1] = Cytotoxicity against human 293T cells measured after 24 hrs by CCK8 assay; assay type: cell-based; details: HEK-293T cells
Method in brief: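 293T cells plated at 20 000 per well and cultured 24 h before drug addition; exposure 24 h, then CCK-8 added and absorbance read at 450 nm after 2 h at room temperature. Run in triplicate; mean ± 1 SD from three independent experiments.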

[2] = tested on: Human immunodeficiency virus 1; assay: Antiviral activity against VSV-G pseudotyped HIV1 transfected in human 293T cells co-transfected with NL4-3 HIV1 supernatant infected in human SupT1 cells treated with compound for 48 hrs assessed as inhibition of viral infection at 10 uM after 48 hrs by luciferase assay (reference value: 0 %); assay type: functional; details: Human immunodeficiency virus 1, 48 h
[3] = tested on: Human immunodeficiency virus 1; assay: Ratio of EC50 for antiviral activity against darunavir-resistant HIV1 NL4-3 infected in human SupT1 cells infected with supernatants from virus-infected human TZM-bl cells to EC50 for antiviral activity against wild-type HIV1 NL4-3 infected in human SupT1 cells infected with supernatants from virus-infected human TZM-bl cells; assay type: functional
[4] = tested on: Human immunodeficiency virus 1; assay: Antiviral activity against darunavir-resistant HIV1 NL4-3 infected in human […] after 48 hrs by luciferase reporter assay; assay type: functional, organism-based; details: Human immunodeficiency virus 1, NL4-3, 48 h
[5] = tested on: Human immunodeficiency virus 1; assay: Antiviral activity against VSV-G pseudotyped HIV1 transfected in human 293T cells co-transfected with NL4-3 HIV1 supernatant infected in human SupT1 cells treated with compound for 48 hrs assessed as inhibition of viral infection at 100 nM after 48 hrs by luciferase assay (reference value: 0 %); assay type: functional; details: Human immunodeficiency virus 1, 48 h
[6] = tested on: Human immunodeficiency virus 1; assay: Antiviral activity against wild-type HIV1 NL4-3 infected in human SupT1 cells infected with […] after 48 hrs by luciferase reporter assay; assay type: functional, organism-based; details: Human immunodeficiency virus 1, NL4-3, 48 h

Row | Compound | IC50 (Protease) | CC50 at 24 h [1] | inhibition at 10 µM [2] | Ratio EC50 [3] | EC50 [4] | inhibition at 0.1 µM [5] | EC50 [6]
1 | CC(C)CN(C[C@@H](O)[C@H](Cc1ccccc1)NC(=O)Cn1cc(CO)c(=O)[nH]c1=O)S(=O)(=O)c1ccc(N)cc1 | 241 nM | > 100000 nM |  |  |  |  | 
2 | CC(C)CN(C[C@@H](O)[C@H](Cc1ccccc1)NC(=O)Cn1cc(F)c(N)nc1=O)S(=O)(=O)c1ccc([N+](=O)[O-])cc1 | 482 nM | > 100000 nM |  |  |  |  | 
3 | CC(C)CN(C[C@@H](O)[C@H](Cc1ccccc1)NC(=O)Cn1cc(F)c(N)nc1=O)S(=O)(=O)c1ccc(N)cc1 | 105 nM | > 100000 nM |  |  |  |  | 
4 | CC(C)CN(C[C@@H](O)[C@H](Cc1ccccc1)NC(=O)Cn1cc(F)c(=O)[nH]c1=O)S(=O)(=O)c1ccc(N)cc1 | 16.3 nM | 8800 nM | 63% |  |  |  | 
5 | CC(C)CN(C[C@@H](O)[C@H](Cc1ccccc1)NC(=O)Cn1cccnc1=O)S(=O)(=O)c1ccc([N+](=O)[O-])cc1 | 245 nM | > 100000 nM |  |  |  |  | 
6 | CC(C)CN(C[C@@H](O)[C@H](Cc1ccccc1)NC(=O)Cn1ccc(=O)[nH]c1=O)S(=O)(=O)c1ccc(N)cc1 | 20.1 nM | > 100000 nM | 48.4% |  |  |  | 
7 | CC(C)CN(C[C@@H](O)[C@H](Cc1ccccc1)NC(=O)Cn1cc(CO)c(=O)[nH]c1=O)S(=O)(=O)c1ccc([N+](=O)[O-])cc1 | 405 nM | > 100000 nM |  |  |  |  | 
8 | COc1ccc(S(=O)(=O)N(CC(C)C)C[C@@H](O)[C@H](Cc2ccccc2)NC(=O)Cn2cc(F)c(N)nc2=O)cc1 | 36 nM | > 100000 nM |  |  |  |  | 
9 | CC(C)CN(C[C@@H](O)[C@H](Cc1ccccc1)NC(=O)Cn1ccc(=O)[nH]c1=O)S(=O)(=O)c1ccc([N+](=O)[O-])cc1 | 20.1 nM | > 100000 nM | 51% |  |  |  | 
10 | COc1ccc(S(=O)(=O)N(CC(C)C)C[C@@H](O)[C@H](Cc2ccccc2)NC(=O)Cn2ccc(N)nc2=O)cc1 | 9.04 nM | > 100000 nM | 33.2% |  |  |  | 
11 | COc1ccc(S(=O)(=O)N(CC(C)C)C[C@@H](O)[C@H](Cc2ccccc2)NC(=O)Cn2cc(F)c(=O)[nH]c2=O)cc1 | 1.95 nM | > 100000 nM | 83.2% | 2.52 | 2700 nM | 51% | 1070 nM
12 | COc1ccc(S(=O)(=O)N(CC(C)C)C[C@@H](O)[C@H](Cc2ccccc2)NC(=O)Cn2cccnc2=O)cc1 | 10.3 nM | > 100000 nM | 50.3% |  |  |  | 
13 | Cc1cn(CC(=O)N[C@@H](Cc2ccccc2)[C@H](O)CN(CC(C)C)S(=O)(=O)c2ccc([N+](=O)[O-])cc2)c(=O)[nH]c1=O | 44.3 nM | > 100000 nM |  |  |  |  | 
14 | CC(C)CN(C[C@@H](O)[C@H](Cc1ccccc1)NC(=O)Cn1cc(F)c(=O)[nH]c1=O)S(=O)(=O)c1ccc([N+](=O)[O-])cc1 | 27.6 nM | 32400 nM | 32.8% |  |  |  | 
15 | COc1ccc(S(=O)(=O)N(CC(C)C)C[C@@H](O)[C@H](Cc2ccccc2)NC(=O)Cn2ccc(=O)[nH]c2=O)cc1 | 2.53 nM | > 100000 nM | 81% | 2.19 | 590 nM | 68% | 270 nM
16 | Cc1cn(CC(=O)N[C@@H](Cc2ccccc2)[C@H](O)CN(CC(C)C)S(=O)(=O)c2ccc([N+](=O)[O-])cc2)c(=O)nc1N | 1190 nM | > 100000 nM |  |  |  |  | 
17 | Cc1cn(CC(=O)N[C@@H](Cc2ccccc2)[C@H](O)CN(CC(C)C)S(=O)(=O)c2ccc(N)cc2)c(=O)[nH]c1=O | 19.7 nM | > 100000 nM | 54% |  |  |  | 
18 | CC(C)CN(C[C@@H](O)[C@H](Cc1ccccc1)NC(=O)Cn1ccc(N)nc1=O)S(=O)(=O)c1ccc(N)cc1 | 153 nM | > 100000 nM |  |  |  |  | 
19 | CC(C)CN(C[C@@H](O)[C@H](Cc1ccccc1)NC(=O)Cn1cccnc1=O)S(=O)(=O)c1ccc(N)cc1 | 126 nM | > 100000 nM |  |  |  |  | 
20 | Cc1cn(CC(=O)N[C@@H](Cc2ccccc2)[C@H](O)CN(CC(C)C)S(=O)(=O)c2ccc(N)cc2)c(=O)nc1N | 375 nM | > 100000 nM |  |  |  |  | 
21 | COc1ccc(S(=O)(=O)N(CC(C)C)C[C@@H](O)[C@H](Cc2ccccc2)NC(=O)Cn2cc(C)c(=O)[nH]c2=O)cc1 | 2.78 nM | > 100000 nM | 72.7% | 1.15 | 2870 nM |  | 2500 nM
22 | Cc1ccnc2c1NC(=O)c1cccnc1N2C1CC1 [NEVIRAPINE] |  |  |  |  |  | 76 to 77% | 
23 | COc1ccc(S(=O)(=O)N(CC(C)C)C[C@@H](O)[C@H](Cc2ccccc2)NC(=O)Cn2cc(CO)c(=O)[nH]c2=O)cc1 | 9.07 nM | > 100000 nM | 59.8% |  |  |  | 
24 | CC(C)CN(C[C@@H](O)[C@H](Cc1ccccc1)NC(=O)Cn1ccc(N)nc1=O)S(=O)(=O)c1ccc([N+](=O)[O-])cc1 | 411 nM | > 100000 nM |  |  |  |  | 
25 | CC(C)CN(C[C@@H](O)[C@H](Cc1ccccc1)NC(=O)O[C@H]1CO[C@H]2OCC[C@H]21)S(=O)(=O)c1ccc(N)cc1 |  | > 100000 nM | 83.2% |  | 100 nM |  | 6 nM
26 | COc1ccc(S(=O)(=O)N(CC(C)C)C[C@@H](O)[C@H](Cc2ccccc2)NC(=O)Cn2cc(C)c(N)nc2=O)cc1 | 147 nM | > 100000 nM |  |  |  |  | 
